# In the library only some 1.9% were active in any assay of this set; here they are far more common.
# Scp-1 inhibitor: Scp-1 (human) phosphatase inhibition | Q9GZU7 | Recombinant Scp1, phosphopeptide, malachite green phosphate absorbance | inhibition, % at 20 µM | 340,000 compounds, 0.88% hits;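 active means inhibition above about 50% at 20 µM, limit read from the data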
# Target sequence (Q9GZU7 76-261 limits assumed): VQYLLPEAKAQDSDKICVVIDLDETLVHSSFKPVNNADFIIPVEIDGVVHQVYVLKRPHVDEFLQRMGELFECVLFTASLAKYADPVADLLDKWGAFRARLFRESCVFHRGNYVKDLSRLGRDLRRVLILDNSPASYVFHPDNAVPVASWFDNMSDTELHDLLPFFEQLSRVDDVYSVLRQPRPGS
#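 System: truncated SCP-1 phosphatase (76-261aa); medium: Tris acetate buffer pH 5.5 with MgCl2 and Tween-20; incubation: 45 min room-temperature reaction, 5 min colour, 30 min stabiliser; compound: single 20 µM dose, 1% DMSO; reagent: Phosphorylated 17-residue peptide substrate; read-out: % inhibition at 20 µM; technique: colorimetric free-phosphate detection, absorbance 630 nm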
# SUMO1 PPI mod: SUMO1-SIM interaction modulation. 360,000 compounds, 0.33% hits. SUMO1 binding to a labelled peptide, TR-FRET, 1 h. inhibition, % at 20 µM. P63165; in the data active means inhibition above about 37%
# Target sequence (P63165 whole entry, looked up): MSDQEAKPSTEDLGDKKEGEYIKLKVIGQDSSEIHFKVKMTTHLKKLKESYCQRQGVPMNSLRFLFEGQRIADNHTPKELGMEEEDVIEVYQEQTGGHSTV
# LMPTP block: blocks human LMPTP phosphatase. P24666. recombinant LMPTP-A, OMFP fluorogenic substrate, fluorescence intensity. inhibition, % at 20 µM. 360,000 compounds, 0.22% hits. AID 651560;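 active means compounds that cut the enzyme signal by at least half of the control window in the single-dose screen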
# Target sequence (P24666 whole entry, looked up): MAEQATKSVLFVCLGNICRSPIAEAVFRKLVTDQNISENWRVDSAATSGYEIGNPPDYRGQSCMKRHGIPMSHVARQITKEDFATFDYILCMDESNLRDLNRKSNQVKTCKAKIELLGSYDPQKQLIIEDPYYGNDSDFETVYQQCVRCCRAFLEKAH
#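 Assay system: LMPTP-A phosphatase enzyme | Input: 0.625 nM enzyme | Also added: Fluorogenic phosphatase substrate OMFP at 400 µM final | Compound dosing: One test concentration per compound, 20 µM, with 3% DMSO overall | Schedule: 50 min enzyme reaction at room temperature, protected from light | Signal: Fluorescence intensity | Benchmarks: no-enzyme and uninhibited controls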
# STEP inh: blocks human striatal-enriched tyrosine phosphatase; inhibition, % at 20 µM; P54829; recombinant STEP, OMFP fluorogenic substrate, fluorescence; 360,000 compounds, 0.25% hits;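 active means inhibition at 20 µM, scaled per plate between control wells, above about 37%, limit read from the data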
#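 Material: STEP (striatal-enriched tyrosine phosphatase) enzyme, cell-free | Medium: 50 mM Bis-Tris pH 6.0 with 2.5 mM DTT and 0.005% Tween 20 | Read-out: Percent inhibition scaled to no-enzyme and uninhibited-enzyme controls, plate-pattern corrected | Signal: Fluorescence read at 480 nm ex / 540 nm em | Times: 20 min reaction, room temperature, in the dark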
# FAS-TE inh: inhibitors of human fatty acid synthase thioesterase domain | P49327 | recombinant FAS-TE, OMFH fluorogenic substrate, fluorescence endpoint | inhibition, % at 15 µM | 360,000 compounds, 0.67% hits | AID 602261;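 active means compounds whose normalised, plate-corrected inhibition of enzyme fluorescence in the single-dose primary screen is 50% or more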
# FAS-TE inh conf: FAS thioesterase (human) inhibition, confirmation; recombinant FAS-TE, OMFH fluorogenic substrate, fluorescence; shares compounds with FAS-TE inh; inhibition, % at 15 µM; 2,300 compounds, 45% hits;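 active means compounds inhibiting the enzyme by at least 50% at 15 µM in any one of the replicates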
# Hits are given with their value; – = inactive; · = not tested or not shown.
SMILES,Scp-1 inhibitor,SUMO1 PPI mod,LMPTP block,STEP inh,FAS-TE inh,FAS-TE inh conf
Cc1ccc(S(=O)(=O)N2CCOCC2)cc1C(=O)OCC(=O)NC1CC1,–,–,–,–,–,·
CC(=O)Nc1ccc(NC(=O)c2ccccc2S(=O)(=O)c2ccc([N+](=O)[O-])cc2)cc1,–,–,–,–,59,64
CCCCOC(=O)c1ccc(NC(=O)COC(=O)CSc2nc(C)cc(C)n2)cc1,–,–,–,–,–,·
CCOC(=O)c1nc(NNC(=O)c2ccc([N+](=O)[O-])cc2)sc1C,–,–,–,–,52.8,–
O=C(COC(=O)c1cc([N+](=O)[O-])ccc1N1CCOCC1)NCc1ccc(F)cc1,–,–,–,–,88,81
COc1ccccc1N1CCN(C(=O)C(=O)c2cccc([N+](=O)[O-])c2)CC1,·,–,–,·,·,·
COc1ccc(CN(C)C(=O)COC(=O)c2cc([N+](=O)[O-])ccc2N2CCCC2)c(OC)c1OC,–,–,–,–,69.9,31.1
COc1ccc(C(CC(=O)Nc2cc([N+](=O)[O-])ccc2OC)c2ccccc2)cc1 (configuration not stated),–,–,–,–,61,50
C[C@@H]1CCCCO[C@H](CN(C)S(=O)(=O)c2ccc(F)cc2)[C@@H](C)CN([C@H](C)CO)C(=O)c2cc(NC(=O)Nc3ccc(C(F)(F)F)cc3)ccc2O1,·,–,–,–,74.2,–
Cc1ccccc1NC1=C(Cl)C(=O)OC1OC(=O)c1ccco1 (configuration not stated),–,–,–,–,74,87
O=C(Nc1ccc(Cc2nc3ccccc3s2)cc1)c1ccncc1,–,–,–,–,–,·
O=C(CCSc1ccccc1Cl)Nc1cccc([N+](=O)[O-])c1,–,–,–,–,52,–
CC1CCCC(C)N1C(=O)COC(=O)c1cc([N+](=O)[O-])ccc1N1CCOCC1 (configuration not stated),–,–,–,–,62.9,73.6
Cc1ccc(NC(=O)c2nc(S(=O)(=O)Cc3ccccc3)ncc2Cl)cc1,–,–,–,–,–,·
O=C(/C=C/c1cc([N+](=O)[O-])ccc1OC(F)F)NCc1ccc(F)cc1,–,–,–,–,72,86
COc1cc(NC(=O)COc2ccc(-n3cnnn3)cc2)c(OC)cc1Cl,–,–,–,–,–,·
O=C(COC(=O)c1cccc([N+](=O)[O-])c1)NCc1cccs1,–,–,–,–,52,63
C=CCn1c(SCc2ccc(Br)cc2F)nc2cc(C(=O)O)ccc2c1=O,–,–,–,–,62,65
COc1ccc(-c2csc3nc(-c4ccccc4F)oc(=O)c23)cc1,–,–,–,–,62.2,51.2
COCC(=O)Nc1cc([N+](=O)[O-])ccc1OC,–,–,–,–,–,·
O=C(Nc1ccnn1C1CCN(CCCC2CCCC2)CC1)c1ccccc1Cl,–,–,–,–,–,·
O=C(Nc1ccc(S(=O)(=O)N2CCCC2)cc1)N1c2ccccc2Sc2ccccc21,–,–,–,–,76,–
CC1=C(C(=O)N2CCCCCC2)CC(CC(=O)NCCCN(C)C)C(=O)N1Cc1ccc(F)cc1 (configuration not stated),·,–,–,·,–,·
O=C(c1ccccc1)N(C(=O)c1ccccc1)c1ncnc2c1C(c1ccccc1)c1c(ccc3ccccc13)O2 (configuration not stated),–,–,–,–,62,–
CCOP(=O)(OCC)C(Cc1ccc(OC)c(OC)c1)N=C(c1ccccc1)c1ccccc1 (configuration not stated),·,–,–,–,–,·
SMILES,Scp-1 inhibitor,SUMO1 PPI mod,LMPTP block,STEP inh,FAS-TE inh,FAS-TE inh conf
COC(=O)c1ccc(COc2nc(C)cc(C)c2C#N)o1,–,–,–,–,–,·
COc1ccc(C(=O)N/C(=C\c2cn(S(=O)(=O)N(C)C)c3ccccc23)C(=O)NC(C)C)cc1,–,–,–,–,65.2,–
O=[N+]([O-])c1c(Nc2cccc(O)c2)cc(Cl)c2nonc12,–,–,–,–,78,50
CN(C)c1ccc(P(=O)(Nc2ccc([N+](=O)[O-])cc2)N2CCOCC2)c(NC(=O)c2cccs2)c1 (configuration not stated),–,–,–,–,54,–
COc1ccc([N+](=O)[O-])cc1NC(=O)CCCOc1ccccc1,–,–,–,–,68,71
NC(=O)[C@H]1CC2(CC(c3cccc(NC(=O)COc4ccc(Cl)cc4)c3)=NO2)CN1C(=O)c1ccc(Cl)cc1 (some centres not stated),–,–,–,–,–,·
CC(=O)Nc1ccc(NC(=O)c2ccccc2S(=O)(=O)c2ccccc2[N+](=O)[O-])cc1,–,–,–,–,–,·
COCCCN1C(=O)C(CC(=O)NC2CCCC2)CC(C(=O)N2CCOCC2)=C1C (configuration not stated),·,–,–,–,–,·
CCN(c1ccccc1)S(=O)(=O)c1cccc(C(=O)OCc2nc3sc(C)c(C)c3c(=O)[nH]2)c1,–,–,–,–,52,–
Cc1ccccc1-n1c(SCC(=O)N/N=C/c2c(C)nn(-c3ccccc3)c2C)nc2ccccc2c1=O,–,–,–,–,59.2,–
O=C(NCCCO)/C(=C\c1ccco1)NC(=O)c1ccco1,–,–,–,–,–,·
CCOC(=O)N=Nc1c2ccccc2c2nc3no[nH]c3nc12,–,–,–,–,87.1,42.7
CCCCN(C(=O)CSCC(=O)Nc1ccc(C)cc1)c1c(N)n(CCCC)c(=O)[nH]c1=O,–,–,–,–,–,·
CCn1cc([N+](=O)[O-])c(C(=O)N2N=C(c3ccccc3)CC2c2ccc([N+](=O)[O-])cc2)n1 (configuration not stated),–,–,–,–,63,47
Cc1ccccc1N(CC(=O)NCc1ccc2c(c1)OCO2)C(=O)C1CSC(=O)C1 (configuration not stated),–,–,–,–,69,67
COc1ccc(NC(=O)Nc2cccc3c2O[C@H](CN(C)C(=O)Nc2ccccc2)[C@@H](C)CN([C@H](C)CO)C3=O)cc1,–,–,–,–,–,·
CC(=O)NCCn1c(SCc2cccc([N+](=O)[O-])c2)nc2ccccc2c1=O,–,–,–,–,53,–
Cc1nc2cc(Cl)ccc2c(=O)n1Cc1ccncc1,–,–,–,–,–,·
O=C(NC(c1ccc(-c2ccccc2)cc1)c1cnccn1)C1CCN(Cc2ccc3c(c2)OCO3)CC1 (configuration not stated),·,–,–,–,–,·
